Test results taken from ChEMBL document CHEMBL1140012, “Rapid hit to lead evaluation of pyrazolo[3,4-d]pyrimidin-4-one as selective and orally bioavailable mGluR1 antagonists” (Bioorg Med Chem Lett, 2007).
Converted amounts (≈) assume the structure as drawn.

Tests used:
[1] = target: Metabotropic glutamate receptor 1 (Homo sapiens, UniProt Q13255); assay: Antagonist activity at human mGluR1 receptor expressed in […] cells assessed as inhibition of glutamate-induced calcium flux by FLIPR assay; assay type: functional, cell-based
Chain of Metabotropic glutamate receptor 1 (Q13255 whole entry): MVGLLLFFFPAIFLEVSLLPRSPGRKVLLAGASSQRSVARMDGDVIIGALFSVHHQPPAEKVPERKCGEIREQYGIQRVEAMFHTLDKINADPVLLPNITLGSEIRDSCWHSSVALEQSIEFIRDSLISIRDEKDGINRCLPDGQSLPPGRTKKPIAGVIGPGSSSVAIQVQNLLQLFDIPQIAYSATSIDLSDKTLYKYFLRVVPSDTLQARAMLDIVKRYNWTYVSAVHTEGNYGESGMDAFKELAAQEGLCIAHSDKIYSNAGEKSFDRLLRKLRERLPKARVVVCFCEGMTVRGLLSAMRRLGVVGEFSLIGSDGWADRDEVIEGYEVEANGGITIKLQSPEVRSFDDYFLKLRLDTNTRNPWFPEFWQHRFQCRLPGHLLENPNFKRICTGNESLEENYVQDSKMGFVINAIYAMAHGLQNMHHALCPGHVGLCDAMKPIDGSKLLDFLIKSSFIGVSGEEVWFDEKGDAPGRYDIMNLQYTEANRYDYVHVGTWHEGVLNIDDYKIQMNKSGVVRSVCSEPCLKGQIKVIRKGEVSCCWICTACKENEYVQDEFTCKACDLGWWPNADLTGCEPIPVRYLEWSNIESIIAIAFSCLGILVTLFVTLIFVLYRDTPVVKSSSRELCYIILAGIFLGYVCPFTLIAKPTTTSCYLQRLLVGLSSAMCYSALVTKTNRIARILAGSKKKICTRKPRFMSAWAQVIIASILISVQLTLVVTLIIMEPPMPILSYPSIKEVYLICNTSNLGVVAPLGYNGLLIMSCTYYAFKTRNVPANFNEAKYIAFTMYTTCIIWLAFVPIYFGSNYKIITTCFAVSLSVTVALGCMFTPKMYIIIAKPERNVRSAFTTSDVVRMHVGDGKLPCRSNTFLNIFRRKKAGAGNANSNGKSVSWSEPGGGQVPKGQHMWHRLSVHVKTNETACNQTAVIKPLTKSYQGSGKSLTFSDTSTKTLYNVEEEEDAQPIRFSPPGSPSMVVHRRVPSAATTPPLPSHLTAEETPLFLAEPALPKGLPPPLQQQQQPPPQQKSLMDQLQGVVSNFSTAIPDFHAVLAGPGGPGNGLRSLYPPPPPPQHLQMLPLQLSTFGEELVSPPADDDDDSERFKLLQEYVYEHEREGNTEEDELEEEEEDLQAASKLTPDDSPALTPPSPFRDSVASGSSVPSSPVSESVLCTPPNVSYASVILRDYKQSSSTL
Summary of the method: (§1)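 1321N1 cells transfected with human mGluR1 or human mGluR5 and co-expressing rat GLAST were used in a FLIPR calcium influx assay. Calcium flux was induced by 10 μM glutamate. IC50 is the concentration blocking 50% of that flux, given as the mean ± SEM of at least three determinations.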

[2] = target: Metabotropic glutamate receptor 5 (Homo sapiens, UniProt P41594); assay: Antagonist activity at human mGluR5 receptor expressed in […] cells assessed as inhibition of glutamate-induced calcium flux by FLIPR assay; assay type: functional, cell-based; summary of the method: as §1
Chain of Metabotropic glutamate receptor 5 (P41594 whole entry): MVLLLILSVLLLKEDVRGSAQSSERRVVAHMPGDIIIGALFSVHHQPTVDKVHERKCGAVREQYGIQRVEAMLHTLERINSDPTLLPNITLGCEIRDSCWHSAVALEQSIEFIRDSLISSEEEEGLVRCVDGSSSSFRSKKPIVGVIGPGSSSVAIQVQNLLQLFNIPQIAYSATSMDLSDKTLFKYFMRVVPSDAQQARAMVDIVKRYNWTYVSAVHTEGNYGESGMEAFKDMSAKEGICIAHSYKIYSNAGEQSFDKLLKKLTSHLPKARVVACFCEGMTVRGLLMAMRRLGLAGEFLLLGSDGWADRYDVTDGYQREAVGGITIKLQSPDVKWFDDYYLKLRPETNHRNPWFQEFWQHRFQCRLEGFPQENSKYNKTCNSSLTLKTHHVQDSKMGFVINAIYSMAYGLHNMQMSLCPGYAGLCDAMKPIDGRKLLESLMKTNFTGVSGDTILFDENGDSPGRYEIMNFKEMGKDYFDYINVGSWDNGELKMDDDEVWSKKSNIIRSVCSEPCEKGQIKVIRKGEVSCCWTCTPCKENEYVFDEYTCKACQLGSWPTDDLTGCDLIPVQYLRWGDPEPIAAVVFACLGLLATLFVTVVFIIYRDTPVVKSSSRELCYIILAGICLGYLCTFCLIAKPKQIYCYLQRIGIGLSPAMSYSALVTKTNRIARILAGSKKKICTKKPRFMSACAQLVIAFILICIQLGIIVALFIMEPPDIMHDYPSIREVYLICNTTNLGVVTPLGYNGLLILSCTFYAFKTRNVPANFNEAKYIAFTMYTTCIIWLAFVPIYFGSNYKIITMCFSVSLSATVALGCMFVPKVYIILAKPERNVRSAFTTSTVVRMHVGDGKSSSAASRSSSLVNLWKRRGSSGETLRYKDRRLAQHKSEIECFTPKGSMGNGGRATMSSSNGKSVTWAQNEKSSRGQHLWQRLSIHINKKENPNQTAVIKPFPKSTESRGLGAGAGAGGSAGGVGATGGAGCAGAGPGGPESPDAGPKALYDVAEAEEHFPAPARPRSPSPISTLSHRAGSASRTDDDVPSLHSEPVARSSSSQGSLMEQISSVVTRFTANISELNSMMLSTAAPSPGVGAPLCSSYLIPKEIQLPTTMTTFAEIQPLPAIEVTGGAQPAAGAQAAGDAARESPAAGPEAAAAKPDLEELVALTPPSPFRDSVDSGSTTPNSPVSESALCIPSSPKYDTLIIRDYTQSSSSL

[3] = Aqueous solubility of the compound; assay type: physicochemical; conditions: buffer
[4] = Metabolic stability assessed as intrinsic clearance in rat liver microsomes; assay type: ADME, Microsome
Summary of the method: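 Intrinsic clearance was measured in rat liver microsomes and reported as scaled intrinsic clearance.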

[5] = Permeability of the compound; assay type: ADME; conditions: not told; read-out: permeability
Summary of the method: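 Passive membrane permeability was measured and reported in ×10^-6 cm/s.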

[6] = AUC in Sprague-Dawley rat at 1 mg/kg, iv; assay type: ADME, organism-based; set-up: dose 1 mg/kg, route intravenous; conditions: plasma
Rattus norvegicus [7] = assay: (§2) AUC in Sprague-Dawley rat at 1 mg/kg, ip; assay type: ADME, organism-based, Plasma; set-up: dose 1 mg/kg, route intraperitoneal; conditions: in vivo
[8] = AUC in Sprague-Dawley rat at 1 mg/kg, po; assay type: ADME, organism-based; set-up: dose 1 mg/kg, route oral; conditions: plasma
[9] = Volume of distribution at terminal phase in Sprague-Dawley rat at 1 mg/kg, iv; assay type: ADME, organism-based; set-up: dose 1 mg/kg, route intravenous; conditions: in vivo, read-out: Vbeta
Rattus norvegicus [10] = assay: Clearance in Sprague-Dawley rat at 1 mg/kg, iv; assay type: ADME, organism-based; set-up: dose 1 mg/kg, route intravenous; conditions: in vivo
Rattus norvegicus [11] = assay: (§3) Cmax in Sprague-Dawley rat at 1 mg/kg, ip; assay type: ADME, organism-based; set-up: dose 1 mg/kg, route intraperitoneal; conditions: in vivo
[12] = Cmax in Sprague-Dawley rat at 1 mg/kg, po; assay type: ADME, organism-based; set-up: dose 1 mg/kg, route oral; conditions: in vivo
Rattus norvegicus [13] = assay: (§4) Tmax in Sprague-Dawley rat at 1 mg/kg, ip; assay type: ADME, organism-based; set-up: dose 1 mg/kg, route intraperitoneal; conditions: in vivo
[14] = Tmax in Sprague-Dawley rat at 1 mg/kg, po; assay type: ADME, organism-based; set-up: dose 1 mg/kg, route oral; conditions: in vivo
[15] = Half life in Sprague-Dawley rat at 1 mg/kg, iv; assay type: ADME, organism-based; set-up: dose 1 mg/kg, route intravenous; conditions: in vivo
Rattus norvegicus [16] = assay: (§5) Half life in Sprague-Dawley rat at 1 mg/kg, ip; assay type: ADME, organism-based; set-up: dose 1 mg/kg, route intraperitoneal; conditions: in vivo
[17] = Half life in Sprague-Dawley rat at 1 mg/kg, po; assay type: ADME, organism-based; set-up: dose 1 mg/kg, route oral; conditions: in vivo
[18] = Bioavailability in Sprague-Dawley rat at 1 mg/kg, ip; assay type: ADME, organism-based; conditions: in vivo
[19] = Oral bioavailability in Sprague-Dawley rat at 1 mg/kg; assay type: ADME, organism-based; conditions: in vivo
[20] = as §2; assay type: ADME, organism-based, Plasma; set-up: dose 1 mg/kg, route intraperitoneal; conditions: Sprague-Dawley, plasma
[21] = as §3; assay type: ADME, organism-based; set-up: dose 1 mg/kg, route intraperitoneal; conditions: Sprague-Dawley, in vivo
[22] = as §4; assay type: ADME, organism-based; set-up: dose 1 mg/kg, route intraperitoneal; conditions: Sprague-Dawley, in vivo
[23] = as §5; assay type: ADME, organism-based; set-up: dose 1 mg/kg, route intraperitoneal; conditions: Sprague-Dawley, in vivo

Row | Compound | IC50 [1] [nM] | IC50 [2] [nM] | solubility [3] [µM] | CLint scaled [4] [mL/min/kg] | Papp [5] [×10⁻⁶ cm/s] | also measured
1 | Cc1nc2c(cnn2-c2ccc(S(N)(=O)=O)cc2)c(=O)n1-c1ccc(Cl)cc1 | 1410 | > 100000 | – | – | – | –
2 | Cc1nc2c(cnn2-c2ccccc2)c(=O)n1N1CCCCCC1 | 240 | 3600 | – | – | – | –
3 | Cc1nc2c(cnn2CC2CCCCC2)c(=O)n1-c1ccc(Cl)cc1 | > 100000 | > 100000 | – | – | – | –
4 | Cc1nc2c(cnn2-c2ccccc2)c(=O)n1-c1ccc(Cl)c(F)c1 | 800 | > 100000 | 18 (≈ 6.39 µg/mL) | 183 | – | –
5 | Cc1nc2c(cnn2-c2ccccc2)c(=O)n1C1CCCCCC1 | 760 | – | – | – | – | –
6 | Cc1nc2c(cnn2-c2cncnc2)c(=O)n1-c1ccc(Cl)cc1 | 9800 | > 100000 | – | – | – | –
7 | Cc1nc2c(cnn2-c2ccccc2)c(=O)n1N1CCCCC1 | 91 | 2800 | 19 (≈ 5.88 µg/mL) | 1800 | 5.49 | –
8 | Cc1nc2c(cnn2-c2ccccc2)c(=O)n1-c1ccc(Br)cc1 | 78 | > 100000 | 14 (≈ 5.34 µg/mL) | 115 | 19.4 | AUC [6]: 1280 ng·h/mL; AUC (Rattus norvegicus [7]): 389 ng·h/mL; AUC [8]: 100 ng·h/mL; Vd [9]: 3.1 L/kg; clearance (Rattus norvegicus [10]): 13.3 mL/min/kg; Cmax (Rattus norvegicus [11]): 170 ng/mL; Cmax [12]: 30 ng/mL; Tmax (Rattus norvegicus [13]): 0.25 h; Tmax [14]: 1.3 h; half-life [15]: 2.5 h; t1/2 (Rattus norvegicus [16]): 0.25 h; half-life [17]: 1.3 h; bioavailability [18]: 30%; bioavailability [19]: 8%
9 | Cc1nc2c(cnn2-c2ccccc2)c(=O)n1-c1ccc(O)cc1 | 2400 | > 100000 | – | – | – | –
10 | Cc1nc2c(cnn2-c2ccccc2)c(=O)n1-c1ccc(OC(F)(F)F)cc1 | > 100000 | > 100000 | – | – | – | –
11 | Cc1nc2c(cnn2-c2cccc(S(N)(=O)=O)c2)c(=O)n1-c1ccc(Cl)cc1 | 127 | > 100000 | 42 (≈ 17.5 µg/mL) | < 41.7 | 17.6 | AUC [6]: 6150 ng·h/mL; AUC [20]: 7790 ng·h/mL; AUC [8]: 6240 ng·h/mL; Vd [9]: 0.4 L/kg; clearance (Rattus norvegicus [10]): 3.33 mL/min/kg; Cmax [21]: 1540 ng/mL; Cmax [12]: 2100 ng/mL; Tmax [22]: 1.7 h; Tmax [14]: 1.2 h; half-life [15]: 1.5 h; half-life [23]: 1.7 h; half-life [17]: 1.2 h
12 | Cc1nc2c(cnn2-c2ccccc2)c(=O)n1-c1ccc(S(N)(=O)=O)cc1 | > 100000 | > 100000 | – | – | – | –
13 | Cc1nc2c(cnn2C2CCCCCC2)c(=O)n1-c1ccc(Cl)cc1 | 520 | > 100000 | – | – | – | –
14 | Cc1nc2c(cnn2-c2ccccc2)c(=O)n1-c1cccc(Cl)c1 | > 100000 | – | – | – | – | –

More lines, main results first:

Row | IC50 [1] [nM] | IC50 [2] [nM] | solubility [3] [µM] | CLint scaled [4] [mL/min/kg] | Papp [5] [×10⁻⁶ cm/s] | Compound | also measured
15 | > 100000 | > 100000 | – | – | – | Cc1nc2c(cnn2-c2ccccn2)c(=O)n1-c1ccc(Cl)cc1 | –
16 | 350 | 9500 | – | – | – | Cc1ccccc1-n1ncc2c(=O)n(-c3ccc(Cl)cc3)c(C)nc21 | –
17 | 242 | 9600 | 18 (≈ 6.06 µg/mL) | 117 | 29.6 | Cc1nc2c(cnn2-c2ccccc2)c(=O)n1-c1ccc(Cl)cc1 | –
18 | 1100 | > 100000 | – | – | – | Cc1nc2c(cnn2-c2ccc(Cl)cc2)c(=O)n1-c1ccc(Cl)cc1 | –
19 | 230 | > 100000 | 73 (≈ 24.7 µg/mL) | 66.7 | 21.4 | Cc1nc2c(cnn2-c2cccnc2)c(=O)n1-c1ccc(Cl)cc1 | –
20 | 220 | > 100000 | 11 (≈ 4.08 µg/mL) | 183 | 5.6 | Cc1nc2c(cnn2-c2cccc(Cl)c2)c(=O)n1-c1ccc(Cl)cc1 | –
21 | > 100000 | > 100000 | – | – | – | Cc1nc2c(cnn2-c2cnccn2)c(=O)n1-c1ccc(Cl)cc1 | –
22 | 180 | > 100000 | 30 (≈ 10.5 µg/mL) | 400 | 13.4 | Cc1cccc(-n2ncc3c(=O)n(-c4ccc(Cl)cc4)c(C)nc32)c1 | –
